Here are results for 24 compounds from ChEMBL document CHEMBL3352164, “Discovery of N-(2,4-di-tert-butyl-5-hydroxyphenyl)-4-oxo-1,4-dihydroquinoline-3-carboxamide (VX-770, ivacaftor), a potent and orally bioavailable CFTR potentiator” (J Med Chem, 2014).

The target of data set [1] is Cystic fibrosis transmembrane conductance regulator (Homo sapiens, UniProt P13569, F508DEL). Kind of data set: Potentiation of human CFTR F508del mutant expressed in mouse NIH-3T3 cells after 30 mins by fluorescent voltage sensing optical assay. Format: cell-based, NIH3T3. The essentials:
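NIH-3T3 fibroblasts stably expressing human F508del-CFTR were held 16–24 h at 27 °C to correct misfolding. Cells were washed in NaCl/HEPES bath, pH 7.4, then loaded with voltage-sensing dyes plus compound for 30 min at room temperature. Cl−-free bath with forskolin was added once, and membrane potential change was read by fluorescence. EC50 is mean ± SD of at least three determinations.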

The nature of data set [2]: AUC (0 to infinity) in Sprague-Dawley rat at 2.45 mg/kg, iv. Format: ADME, organism-based. The arrangement: time infinity, dose 2.45 mg/kg, route intravenous. To be noted: plasma. Summed up: (§1)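 Male Sprague−Dawley rats, n = 3/group, single iv dose in dimethyl isosorbide/ethanol/PEG400/D5W (10%/15%/35%/40%) at 1 mL/kg. Carotid cannula blood at predose, 5, 15, 30, 45 min and 1, 2, 4, 6, 8, 12, 24, 36, 48 h. Plasma levels by LC/MS/MS (LLOQ 1 ng/mL, linear 1–2500 ng/mL). Noncompartmental analysis of mean profiles using measured doses.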

Data set [3] can be described thus: Clearance in Sprague-Dawley rat at 2.45 mg/kg, iv. The format is ADME, organism-based. To be noted: in vivo. The arrangement: dose 2.45 mg/kg, route intravenous. Summed up:
(§2)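 Animals (n = 3/group; male mouse, Sprague-Dawley rat, beagle dog, cynomolgus monkey) got a single iv dose in dimethyl isosorbide/ethanol/PEG400/D5W (10%/15%/35%/40%) at 1 mL/kg. Heparinized blood was drawn via an indwelling carotid cannula from predose to 48 h. Plasma was assayed by LC/MS/MS (LLOQ 1 ng/mL, linear 1–2500 ng/mL). Parameters came from noncompartmental analysis of mean profiles using measured doses.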

Data set [4] in a line: Half life in Sprague-Dawley rat at 2.45 mg/kg, iv. The format is ADME, organism-based. The arrangement: dose 2.45 mg/kg, route intravenous. To be noted: in vivo. Summed up: as §2
Data set [5] in a line: Volume of distribution at steady state in Sprague-Dawley rat at 2.45 mg/kg, iv. The format is ADME, organism-based. The arrangement: dose 2.45 mg/kg, route intravenous. To be noted: in vivo, read-out: Vdss. Summed up: as §2
Data set [6] is described as follows: AUC (0 to infinity) in Sprague-Dawley rat at 1.57 mg/kg, iv. The format is ADME, organism-based. More on the design: time infinity, dose 1.57 mg/kg, route intravenous. To be noted: plasma. Summed up: as §1
Data set [7] in a line: Clearance in Sprague-Dawley rat at 1.57 mg/kg, iv. The format is ADME, organism-based. More on the design: dose 1.57 mg/kg, route intravenous. As to conditions: in vivo. The essentials: as §2
The nature of data set [8]: Half life in Sprague-Dawley rat at 1.57 mg/kg, iv. Format: ADME, organism-based. The arrangement: dose 1.57 mg/kg, route intravenous. As to conditions: in vivo. The essentials: as §2
A short description of data set [9]: Volume of distribution at steady state in Sprague-Dawley rat at 1.57 mg/kg, iv. As to conditions: in vivo, read-out: Vdss. The arrangement: dose 1.57 mg/kg, route intravenous. The format is ADME, organism-based. The essentials:
as §2

Data set [10] has as its system Cystic fibrosis transmembrane conductance regulator (Homo sapiens), P13569 [F508del]. Kind of data set: Potentiation of human CFTR F508del mutant expressed in mouse NIH-3T3 cells at 30 uM after 30 mins by fluorescent voltage sensing optical assay relative to VRT-532. As to conditions: NIH3T3. Format: cell-based. The essentials:
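Same F508del-CFTR NIH-3T3 membrane-potential assay: 27 °C correction for 16–24 h, dye plus compound for 30 min at room temperature, then forskolin in Cl−-free bath. Compounds below 50% activity at 30 μM were not titrated. Their response at 30 μM is given as % of VRT-532.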

Data set [11] in a line: AUC (0 to infinity) in Sprague-Dawley rat at 2.49 mg/kg, iv. The format is ADME, organism-based. The arrangement: time infinity, dose 2.49 mg/kg, route intravenous. To be noted: plasma. The essentials:
as §1

Data set [12] can be described thus: Clearance in Sprague-Dawley rat at 2.49 mg/kg, iv. The format is ADME, organism-based. More on the design: dose 2.49 mg/kg, route intravenous. As to conditions: in vivo. Summed up:
as §2

Data set [13] is described as follows: Half life in Sprague-Dawley rat at 2.49 mg/kg, iv. To be noted: in vivo. More on the design: dose 2.49 mg/kg, route intravenous. The format is ADME, organism-based. Summed up: as §2
Data set [14] can be described thus: Volume of distribution at steady state in Sprague-Dawley rat at 2.49 mg/kg, iv. The arrangement: dose 2.49 mg/kg, route intravenous. As to conditions: in vivo, read-out: Vdss. The format is ADME, organism-based. Summed up: as §2

Cystic fibrosis transmembrane conductance regulator (Homo sapiens), P13569 [F508del], sequence (P13569 as listed by the source): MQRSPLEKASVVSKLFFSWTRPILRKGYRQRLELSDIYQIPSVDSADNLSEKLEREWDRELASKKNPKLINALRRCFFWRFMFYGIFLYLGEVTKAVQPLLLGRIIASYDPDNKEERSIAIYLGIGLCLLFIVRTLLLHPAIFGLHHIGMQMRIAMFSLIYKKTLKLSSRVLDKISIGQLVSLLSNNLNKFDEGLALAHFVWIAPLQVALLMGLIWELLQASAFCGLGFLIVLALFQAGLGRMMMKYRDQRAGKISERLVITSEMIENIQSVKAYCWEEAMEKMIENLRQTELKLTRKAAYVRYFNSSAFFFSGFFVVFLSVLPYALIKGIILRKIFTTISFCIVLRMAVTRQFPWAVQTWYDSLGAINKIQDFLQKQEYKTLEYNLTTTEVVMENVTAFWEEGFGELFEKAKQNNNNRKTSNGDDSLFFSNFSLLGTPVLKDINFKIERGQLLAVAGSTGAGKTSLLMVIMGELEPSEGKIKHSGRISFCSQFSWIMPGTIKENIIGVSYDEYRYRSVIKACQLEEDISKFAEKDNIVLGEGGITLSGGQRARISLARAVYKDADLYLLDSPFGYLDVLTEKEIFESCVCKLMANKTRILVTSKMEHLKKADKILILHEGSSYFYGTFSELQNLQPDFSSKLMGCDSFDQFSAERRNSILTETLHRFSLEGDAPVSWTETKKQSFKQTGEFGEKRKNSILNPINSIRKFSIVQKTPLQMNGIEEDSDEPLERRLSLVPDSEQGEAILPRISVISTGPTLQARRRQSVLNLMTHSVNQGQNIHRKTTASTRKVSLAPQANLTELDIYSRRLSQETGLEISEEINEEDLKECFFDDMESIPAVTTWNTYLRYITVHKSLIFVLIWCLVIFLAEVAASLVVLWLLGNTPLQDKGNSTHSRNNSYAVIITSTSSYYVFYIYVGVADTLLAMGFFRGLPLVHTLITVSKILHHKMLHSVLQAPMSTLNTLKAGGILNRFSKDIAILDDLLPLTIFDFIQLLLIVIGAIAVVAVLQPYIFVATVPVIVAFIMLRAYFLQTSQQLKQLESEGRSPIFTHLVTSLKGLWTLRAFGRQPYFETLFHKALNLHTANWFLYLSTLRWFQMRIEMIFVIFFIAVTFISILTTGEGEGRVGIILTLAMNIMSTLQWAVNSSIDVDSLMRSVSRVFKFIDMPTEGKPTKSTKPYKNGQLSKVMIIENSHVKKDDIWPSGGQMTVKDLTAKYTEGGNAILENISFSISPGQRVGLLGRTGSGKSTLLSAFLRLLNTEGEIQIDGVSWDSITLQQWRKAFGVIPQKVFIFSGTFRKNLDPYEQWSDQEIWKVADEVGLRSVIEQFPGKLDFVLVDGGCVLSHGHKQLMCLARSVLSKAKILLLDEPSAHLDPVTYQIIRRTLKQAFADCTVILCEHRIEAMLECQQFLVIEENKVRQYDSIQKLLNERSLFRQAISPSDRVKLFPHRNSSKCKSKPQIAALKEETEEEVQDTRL
Cystic fibrosis transmembrane conductance regulator, sequence (P13569 as listed by the source): as above

In the case of `CC(C)(C)c1c[nH]c2cc(NC(=O)c3c[nH]c4ccccc4c3=O)ccc12`, the EC50 in data set [1] was determined as 9 nM. The same compound registered an AUC(0-inf) in [2] of 700 ng·h/mL. This compound displayed a clearance in data set [3] of 60.7 mL/min/kg. The compound further showed a half-life in [4] of 1.3 h. Besides, in [5], the Vd was 4.4 L/kg.

Take `CC(C)(C)c1cc(F)c(NC(=O)c2c[nH]c3ccccc3c2=O)cc1O`: the EC50 in data set [1] worked out at 2 nM. The AUC(0-inf) in data set [6] worked out at 520 ng·h/mL. The compound further had a clearance in data set [7] of 62.9 mL/min/kg. In [8], this compound showed a half-life of 1.1 h. In addition, the Vd in [9] turned out to be 2.9 L/kg.

Turning to `Cn1cc(C(=O)N(Cc2ccccc2)Cc2ccccc2)c(=O)c2ccccc21`, in data set [10], the Activity stood at 37%.

For the compound `O=C(Nc1ccc2nc[nH]c2c1)c1c[nH]c2ccccc2c1=O`, in data set [10], the Activity amounted to 12%.

Take `O=C(c1cnc2ccccc2c1)N(Cc1ccccc1)Cc1ccccc1`: in data set [1], the EC50 stood at 16000 nM.

`CC(C)(C)c1ccc(NC(=O)c2c[nH]c3ccccc3c2=O)cc1CO`: the half-maximal effective concentration (EC50) in data set [1] was 100 nM.

Consider `CC(C)c1ccc(NC(=O)c2c[nH]c3ccccc3c2=O)cc1`, for which the 50% effective concentration (EC50) in data set [1] amounted to 200 nM.

As for `O=C(Oc1ccc2cc[nH]c2c1)c1c[nH]c2ccccc2c1=O`, the Activity in [10] was found to be 19%.

As to `O=C(Nc1cnc2ccccc2c1O)c1ccc2cc[nH]c2c1`, the Activity in data set [10] was 8%.

As to `O=C(Nc1ccccc1)c1c[nH]c2ccccc2c1=O`, in [1], the EC50 worked out at 1300 nM.

With `O=C(Nc1ccc2ccccc2c1)c1c[nH]c2ccccc2c1=O`, the concentration giving a half-maximal response (EC50) in [1] came out at 800 nM.

Consider `CCc1c[nH]c2cc(NC(=O)c3c[nH]c4ccccc4c3=O)ccc12`, for which the EC50 in [1] was found to be 100 nM.

On to `CCc1ccc(NC(=O)c2c[nH]c3ccccc3c2=O)cc1`, for which the half-maximal effective concentration (EC50) in [1] stood at 800 nM.

Consider `CCc1ccc(NC(=O)c2c[nH]c3ccccc3c2=O)cc1N`, for which, in data set [1], the concentration giving a half-maximal response (EC50) is 1700 nM.

Take `CC(C)(C)c1ccc(NC(=O)c2c[nH]c3ccccc3c2=O)cc1N`: in data set [1], the half-maximal effective concentration (EC50) is 100 nM.

Take `CC(C)(C)c1ccc(NC(=O)c2c[nH]c3ccccc3c2=O)cc1F`: in data set [1], the concentration for a half-maximal effect (EC50) was determined as 100 nM.

`O=c1c(CNc2ccc3cc[nH]c3c2)c[nH]c2ccccc12`: in data set [10], the Activity was 1%.

As to `O=C(Nc1ccc2[nH]ccc2c1)c1c[nH]c2ccccc2c1=O`, the EC50 in data set [1] amounted to 6100 nM.

As for `CC(C)(C)c1ccc(NC(=O)c2c[nH]c3ccccc3c2=O)cc1CN`, the Activity in data set [10] was found to be 20%.

Take `CCc1cccc(CC)c1NC(=O)c1c[nH]c2ccccc2c1=O`: the 50% effective concentration (EC50) in data set [1] turned out to be 1500 nM.

For `Cc1ccc(NC(=O)c2c[nH]c3ccccc3c2=O)cc1N`, in data set [1], the EC50 is 6000 nM.

`CC(C)(C)c1cc2cc[nH]c2cc1NC(=O)c1c[nH]c2ccccc2c1=O`: in data set [1], the EC50 was 11 nM. Further, the area under the curve AUC(0-inf) in data set [11] worked out at 2640 ng·h/mL. The clearance in [12] worked out at 15.8 mL/min/kg. In [13], this compound showed a half-life of 2.9 h. In addition, the Vd in [14] was determined as 3.3 L/kg.

Take `O=C(c1cnccc1O)N(Cc1ccccc1)Cc1ccccc1`: the Activity in [10] turned out to be 2%.

For the compound `CC(C)c1ccc(NC(=O)c2c[nH]c3ccccc3c2=O)cc1N`, in [1], the 50% effective concentration (EC50) amounted to 300 nM.
